Assay results: publication PMC7689742 (Clinical Pharmacology and Therapeutics, 2020)
Converted amounts (≈) assume the structure as drawn. “And” between values parts separate entries of the source, which are not always exact repeats. Equal entries are not always repeated. Where two headings read alike, the source gives them in different places.

Legend:
[1] = Determination of the binding constant; assay type: physicochemical; settings: aqueous, 48 hours, ambient
Summary of the method: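 Excess test compound was added to sealed glass vials of aqueous α-cyclodextrin or HP-β-CD at several concentrations. Vials were shaken 48 h at ambient conditions to equilibrate, then centrifuge-filtered to remove solids. Dissolved compound was quantified by HPLC with diode array detection. k_complex = [complex]/([intrinsic solubility]·[free cyclodextrin]).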

[2] = GastroPlus dog model
[3] = Pharmacokinetic study in pentagastrin‐pretreated dogs with or without HP‐β‐CD; assay type: in vivo, dog; settings: for AUC 0‐∞ / Fenebrutinib recovered in feces / Cmax / Tmax: 100 mg tablets; for Cmax / Tmax: male, beagle, dog, plasma, po, 100 mg
Summary of the method: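 Fasted male beagles got intramuscular pentagastrin at 6 µg/kg about 30 min before dosing. They then had oral gavage of pH 2 water (control) or HP-β-CD in pH 2 water (0.8, 2 or 8 g total), each plus water to 250 mL, followed by two 50 mg tablets (n = 4/group). Plasma was sampled 5 min–24 h and assayed by LC-MS/MS (LLOQ 1.02 ng/mL). Cumulative fecal recovery was measured. Groups were compared by one-way ANOVA with Bonferroni's test.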

[4] = test system: MDCK cell monolayer; assay: Permeability across an MDCK cell monolayer; assay type: in vitro ADME, canine; settings: HP‐β‐CD:fenebrutinib molar ratio 1.56 (266 mg HP‐β‐CD)
Summary of the method: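 MDCK cells with canine Mdr1 knocked out by CRISPR-Cas9 were grown 5 days on 1 µm pore polyester inserts. Monolayers were equilibrated 20 min at 37°C in HBSS with 10 mM Hepes, pH 7.4. Donor held 20 µM test compound, 50 µM lucifer yellow and 0–20% w/v HP-β-CD. Apical-to-basolateral receivers were sampled at 30, 60 and 90 min. Quantitation was by LC-MS/MS; Papp = (dQ/dt)/(A·C0).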

[5] = GastroPlus human model; settings: for clearance: both, human, plasma, oral
[6] = Itraconazole clinical DDI study, fenebrutinib PK in healthy subjects; assay type: in vivo, human
Summary of the method: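 Single oral 100 mg test-compound dose on Day 1; after a 3-day washout, inhibitor 200 mg oral solution once daily Days 4–9, with co-dosed 100 mg test compound Day 10 and one more inhibitor dose Day 11. Overnight fast, 240 mL water, food withheld 4 h post-dose. Plasma sampled predose to 48 h on Days 1 and 10. Mixed-model least-squares means, 90% CI of difference.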

[7] = Determination of the binding constant; assay type: physicochemical; settings: for k complex (M^−1) / k complex: 1:1 complex with HP‐β‐CD, source Internal data
[8] = Physiochemical properties used for fenebrutinib
[9] = 1:1 complex with HP‐β‐CD; cited from earlier work
[10] = dog model, from intravenous PK data
[11] = two‐compartment model fit to control group
[12] = both, human, plasma, po, 100 mg

C[C@H]1CN(C2COC2)CCN1c1ccc(Nc2cc(-c3ccnc(N4CCn5c(cc6c5CC(C)(C)C6)C4=O)c3CO)cn(C)c2=O)nc1 [Fenebrutinib]
k complex with α‐CD [1]: 4,000 M^−1
transfer rate constant from the central to peripheral compartment [2, 10]: 0.08 h⁻¹
transfer rate constant from the peripheral to central compartment [2, 10]: 0.2 h⁻¹
clearance ([2]; dog, plasma, iv): 6 mL/min/kg
AUC 0‐∞ ([3]; HP‐β‐CD 0 g): 28.9 ± 6.98 µg/h/mL
Fenebrutinib recovered in feces ([3]; HP‐β‐CD 0 g): 3.48 ± 0.681 mg
AUC 0‐∞ ([3]; HP‐β‐CD 0.8 g): 17.4 ± 6.92 µg/h/mL
Fenebrutinib recovered in feces ([3]; HP‐β‐CD 0.8 g): 11.2 ± 2.39 mg
AUC 0‐∞ ([3]; HP‐β‐CD 2 g): 8.38 ± 1.94 µg/h/mL
Fenebrutinib recovered in feces ([3]; HP‐β‐CD 2 g): 15.6 ± 8.99 mg
AUC 0‐∞ ([3]; HP‐β‐CD 8 g): 4.46 ± 2.07 µg/h/mL
Fenebrutinib recovered in feces ([3]; HP‐β‐CD 8 g): 22.7 ± 7.76 mg
increase of recovery in feces vs control ([3]; HP‐β‐CD 0.8 g): ~3 fold
AUC decrease vs control ([3]; HP‐β‐CD 2 g): ~3.5 fold
Cmax decrease vs control ([3]; HP‐β‐CD 2 g): ~3.5 fold
increase of recovery in feces vs control ([3]; HP‐β‐CD 2 g): ~4.5 fold
AUC decrease vs control ([3]; HP‐β‐CD 8 g): about 7 fold
increase of recovery in feces vs control ([3]; HP‐β‐CD 8 g): about 6.5 fold
Cmax ([3]; HP‐β‐CD 0 g): 3940 ± 225 ng/mL
Cmax ([3]; HP‐β‐CD 0.8 g): 2090 ± 243 ng/mL
Cmax ([3]; HP‐β‐CD 2 g): 1110 ± 142 ng/mL
Cmax ([3]; HP‐β‐CD 8 g): 447 ± 204 ng/mL
Tmax ([3]; HP‐β‐CD 0 g): 0.875 ± 0.25 h
Tmax ([3]; HP‐β‐CD 0.8 g): 1.38 ± 1.11 h
Tmax ([3]; HP‐β‐CD 2 g): 2 ± 1.15 h
Tmax ([3]; HP‐β‐CD 8 g): 3 h
reduction in P app [4]: ~2 fold
clearance [5]: 19.2 mL/min/kg
clearance ([5]; 100 mg): 35 mL/min/kg
reduction of systemic clearance in the presence of itraconazole ([5]; residual method on elimination phases): approximately 45%
transfer rate constant from the central to peripheral compartment [5, 11]: 0.5 h⁻¹
transfer rate constant from the peripheral to central compartment [5, 11]: 0.19 h⁻¹
AUC0–24h ([6]; 100 mg fenebrutinib oral alone, healthy subjects): 1.11 ± 0.359 µg/h/mL
AUC0–24h ([6]; 100 mg fenebrutinib with 200 mg itraconazole oral solution (steady state)): 2.45 ± 0.588 µg/h/mL
Cmax [6, 12]: 221 ± 82.5 ng/mL
Tmax [6, 12]: 1.56 ± 0.629 h
half-life [6, 12]: 496 ± 140 min
k complex (M^−1) [7]: 200,000 M^−1
k complex with HP‐β‐CD ([7]; aqueous, 48 hours, ambient): 2 × 10^5 M^−1 and ~ 2 × 10^5 M^−1
particle size distribution median diameter (D50) [8]: 12 µm
solubility ([8]; pH 2.3): 36000 µg/mL (≈ 54200 µM)
solubility ([8]; pH 6.5, fassif): 9 µg/mL (≈ 13.5 µM)
solubility ([8]; pH 7.8, aqueous buffer): 0.1 µg/mL (≈ 0.15 µM)

Clc1ccc(COC(Cn2ccnc2)c2ccc(Cl)cc2Cl)cc1 (stereo not drawn) [Econazole]
k complex [9]: 180 M⁻¹

COc1ccc2cc([C@H](C)C(=O)O)ccc2c1 [Naproxen]
k complex [9]: 780 M⁻¹

CN1C(=O)CN=C(c2ccccc2F)c2cc([N+](=O)[O-])ccc21 [Flunitrazepam]
k complex (M^−1) [9]: 1,100 M^−1

Nc1ccc(S(=O)(=O)Nc2nccs2)cc1 [Sulfathiazole]
k complex [7]: 450 M⁻¹

CCn1cc(C(=O)O)c(=O)c2cc(F)c(N3CCNCC3)cc21 [Norfloxacin]
k complex [7]: 5 M⁻¹

Cc1nnc2n1-c1ccc(Cl)cc1C(c1ccccc1)=NC2 [Alprazolam]
k complex [9]: 250 M⁻¹

CC[C@@]1(O)C(=O)OCc2c1cc1n(c2=O)Cc2cc3ccccc3nc2-1 [Camptothecin]
k complex [9]: 184 M⁻¹

CC(=O)Nc1nnc(S(N)(=O)=O)s1 [Acetazolamide]
k complex [9]: 85 M⁻¹

Cc1nnc2n1-c1ccc(Cl)cc1C(c1ccccc1Cl)=NC2 [Triazolam]
k complex [9]: 200 M⁻¹

Clc1ccc(COC(Cn2ccnc2)c2ccc(Cl)cc2Cl)c(Cl)c1 (stereo not drawn) [Miconazole]
k complex [9]: 260 M⁻¹

O=C(O)c1cc(-c2ccc(F)cc2F)ccc1O [Diflunisal]
k complex (M^−1) [7]: 1,600 M^−1

CN1C(=O)CN=C(c2ccccc2)c2cc(Cl)ccc21 [Diazepam]
k complex [9]: 184 M⁻¹

C[C@]12CC[C@@H]3c4ccc(O)cc4CC[C@H]3[C@@H]1CC[C@@H]2O [Estradiol]
k complex (M^−1) [9]: 38,600 M^−1

C[C@H]1O[C@@H](O[C@H]2[C@@H](O)C[C@H](O[C@H]3[C@@H](O)C[C@H](O[C@H]4CC[C@@]5(C)[C@H](CC[C@@H]6[C@@H]5C[C@@H](O)[C@]5(C)[C@@H](C7=CC(=O)OC7)CC[C@]65O)C4)O[C@@H]3C)O[C@@H]2C)C[C@H](O)[C@@H]1O [Digoxin]
k complex (M^−1) [9]: 6,800 M^−1

CC/C(=C(/CC)c1ccc(O)cc1)c1ccc(O)cc1 [Diethylstilbestrol]
k complex (M^−1) [9]: 59,200 M^−1

C[C@]12CCC(=O)C=C1CC[C@@H]1[C@@H]2[C@@H](O)C[C@@]2(C)[C@H]1CC[C@]2(O)C(=O)CO [Hydrocortisone]
k complex (M^−1) [9]: 1,900 M^−1

CS(=O)(=O)c1ccc(C2=C(c3ccccc3)C(=O)OC2)cc1 [Rofecoxib]
k complex [7]: 190 M⁻¹

Cc1cc(NS(=O)(=O)c2ccc(N)cc2)no1 [Sulfamethoxazole]
k complex [9]: 360 M⁻¹

Cc1ccc(-c2cc(C(F)(F)F)nn2-c2ccc(S(N)(=O)=O)cc2)cc1 [Celecoxib]
k complex (M^−1) [7]: 3,000 M^−1

C[C@]12C=CC(=O)C=C1CC[C@@H]1[C@@H]2[C@@H](O)C[C@@]2(C)[C@H]1CC[C@]2(O)C(=O)CO [Prednisolone]
k complex [9]: 958 M⁻¹
